Test results taken from ChEMBL document CHEMBL3120072, “Alkynyl-coumarinyl ethers as MAO-B inhibitors” (Bioorg Med Chem, 2014).

Key:
Homo sapiens = species: Homo sapiens; test: Selectivity ratio of IC50 for human recombinant MAO-A to IC50 for human recombinant MAO-B
In short: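 Ratio calculated as IC50 (MAO-A) divided by IC50 (MAO-B), from Amplex Red assays with p-tyramine on human recombinant enzymes.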

[1] = Lipophilicity, log D of the compound at pH 7.4 by HPLC analysis; assay type: physicochemical; details: buffer
In short: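 Retention-based HPLC on a C18 column at 40 °C and 0.8 mL/min. Linear gradient with 10 mM ammonium acetate. UV read at 254 nm. Atenolol, metoprolol, diltiazem, labetalol and triphenylene used as references. Compounds injected from DMSO solutions (0.5 mg/mL) in duplicate.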

[2] = biological target: T1, Amine oxidase [flavin-containing] B (Homo sapiens, UniProt P27338); test: Inhibition of human recombinant MAO-B expressed in baculovirus infected insect cells assessed as hydrogen peroxide production using p-tyramine as substrate incubated for 30 mins prior to substrate addition measured for 45 mins by Amplex Red monoamine oxidase assay
T1 sequence (P27338 whole entry): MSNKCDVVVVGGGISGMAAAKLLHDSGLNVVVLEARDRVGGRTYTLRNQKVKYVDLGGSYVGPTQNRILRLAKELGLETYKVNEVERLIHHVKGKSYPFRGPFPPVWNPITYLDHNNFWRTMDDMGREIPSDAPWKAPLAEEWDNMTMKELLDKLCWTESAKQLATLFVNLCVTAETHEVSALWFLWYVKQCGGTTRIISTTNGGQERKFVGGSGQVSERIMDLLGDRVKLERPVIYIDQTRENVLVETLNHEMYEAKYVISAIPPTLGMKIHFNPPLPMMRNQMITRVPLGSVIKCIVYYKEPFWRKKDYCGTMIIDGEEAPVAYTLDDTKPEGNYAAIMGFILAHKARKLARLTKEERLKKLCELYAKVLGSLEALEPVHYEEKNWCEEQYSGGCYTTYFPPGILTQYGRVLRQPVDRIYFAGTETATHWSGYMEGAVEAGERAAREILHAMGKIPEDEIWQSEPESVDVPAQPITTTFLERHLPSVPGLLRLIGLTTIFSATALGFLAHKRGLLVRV
In short: (§1)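 Human recombinant enzyme in 50 mM sodium phosphate pH 7.4. Test compound in DMSO preincubated with enzyme for 30 min at room temperature. Reaction started with p-tyramine (final 150 µM) plus Amplex Red/HRP and kept in the dark. Resorufin fluorescence (ex 544, em 590 nm) read over 45 min. IC50 values from three experiments.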

[3] = biological target: T2, Amine oxidase [flavin-containing] A (Homo sapiens, UniProt P21397); test: Inhibition of human recombinant MAO-A expressed in baculovirus infected insect cells assessed as hydrogen peroxide production using p-tyramine as substrate incubated for 30 mins prior to substrate addition measured for 45 mins by Amplex Red monoamine oxidase assay; in short: as §1
T2 sequence (P21397 whole entry): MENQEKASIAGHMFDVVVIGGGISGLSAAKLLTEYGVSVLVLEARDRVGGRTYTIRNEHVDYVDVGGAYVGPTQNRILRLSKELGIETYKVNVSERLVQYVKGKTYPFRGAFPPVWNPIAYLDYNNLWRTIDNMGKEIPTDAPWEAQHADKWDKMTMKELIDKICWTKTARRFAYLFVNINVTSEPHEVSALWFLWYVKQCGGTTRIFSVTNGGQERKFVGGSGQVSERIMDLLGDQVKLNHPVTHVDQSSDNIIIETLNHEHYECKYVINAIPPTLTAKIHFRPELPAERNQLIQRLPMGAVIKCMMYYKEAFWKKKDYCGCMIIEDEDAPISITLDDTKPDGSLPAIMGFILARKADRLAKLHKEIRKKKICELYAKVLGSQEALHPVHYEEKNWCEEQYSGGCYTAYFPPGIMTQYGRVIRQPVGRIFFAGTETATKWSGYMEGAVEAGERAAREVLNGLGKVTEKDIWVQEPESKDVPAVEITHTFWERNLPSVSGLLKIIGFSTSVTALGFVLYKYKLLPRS

[4] = biological target: T1, Amine oxidase [flavin-containing] B; test: Reversible inhibition of human MAO-B using p-tyramine as substrate at IC80 incubated for 1 hr prior to increasing substrate concentration measured for 5 hrs by fluorescence analysis
In short: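 Human MAO-B preincubated 1 h with inhibitor at about its IC80. Reaction started with p-tyramine (10 µM). After 22 min, substrate raised to a final 1 mM. Recovery of activity followed by fluorescence over 5 h.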

SMILES	Ratio IC50 (Homo sapiens)	logD [1]	IC50 [2] [nM]	IC50 [3] [nM]	inhibition (INH) [4]
C#CCCCCOc1ccc2oc(=O)c(C(=O)OC)cc2c1	> 81		123	> 10000	
C#CCNCCOc1ccc2cc(C(=O)OC)c(=O)oc2c1	7	0.5	377	2680	
C#CCCCOc1ccc2oc(=O)c(C(=O)OC)cc2c1	> 7		1440	> 10000	
COC(=O)c1cc2cc(OCCc3ccc(Cl)cc3)ccc2oc1=O	> 83		120	> 10000	
COC(=O)c1cc2cc(OC/C=C(\C)CCC=C(C)C)ccc2oc1=O	> 31		325	> 10000	
C#CCCCOc1ccc2cc(C(=O)Nc3ccc(F)cc3)c(=O)oc2c1			> 10000	> 10000	
COC(=O)c1cc2ccc(OC/C=C(\C)CCC=C(C)C)cc2oc1=O	130		78.9	10000	
C#CCCCOc1cccc2cc(C(=O)OC)c(=O)oc12			> 10000	> 10000	
C#CCCCCOc1ccc2oc(=O)c(C(=O)c3ccc(OC)cc3)cc2c1			> 10000	> 10000	
C#CCCOc1ccc2cc(C(=O)OC)c(=O)oc2c1	3		258	818	
C[C@H](NCc1ccc(OCc2cccc(F)c2)cc1)C(N)=O [SAFINAMIDE]					Active
C#CCCCOc1ccc2cc(C(=O)c3ccc(OC)cc3)c(=O)oc2c1	> 19	3.1	535	> 10000	
C#CCCCOc1ccc2cc(C(=O)OC)c(=O)oc2c1	12		82.4	953	
C#CCCCOc1ccc2cc(C(=O)N3CCN(C(=O)OC(C)(C)C)CC3)c(=O)oc2c1			10000	> 10000	
C#CCCCOc1ccc2cc(C(=O)O)c(=O)oc2c1			> 10000	> 10000	
C#CCOc1ccc2cc(C(=O)OC)c(=O)oc2c1	1		1790	1570	
C#CCNCCOc1ccc2ccc(=O)oc2c1	12		852	10000	
C#CCCCOc1ccc2ccc(=O)oc2c1	38		91.8	3520	

Now from value to compound:

Ratio IC50 (Homo sapiens)	logD [1]	IC50 [2] [nM]	IC50 [3] [nM]	inhibition (INH) [4]	SMILES
> 400	2.4	24.7	> 10000		C#CCCCCOc1ccc2oc(=O)c(NC(C)=O)cc2c1
> 150	3.5	67.1	> 10000		C#CCCCCOc1ccc2cc(C(=O)c3ccc(OC)cc3)c(=O)oc2c1
21		43.6	930		C#CCCCOc1ccc2cc(NC(C)=O)c(=O)oc2c1
75	4.2	0.875	66.1		CCCCCCOc1ccc2cc(C(=O)OC)c(=O)oc2c1
> 3400	4.3	2.96	> 10000	Active	C#CCCCCOc1ccc2cc(-c3ccc(OC)cc3)c(=O)oc2c1
> 320		31.5	> 10000		COC(=O)c1cc2cc(OCc3cccc(Cl)c3)ccc2oc1=O
53	3.9	1.41	74.8		COC(=O)c1cc2ccc(OCCc3ccc(Cl)cc3)cc2oc1=O
5		13.5	62.7		CC(=O)Nc1cc2ccc(OCc3cccc(Cl)c3)cc2oc1=O
78		0.77	59.9		C#CCCCCOc1ccc2c(C)cc(=O)oc2c1
> 190	1.6	52.6	> 10000		C#CCCCCOc1ccc2c(c1)NC(=O)CC2
30		18.2	553		C#CCCCOc1ccc2c(C)cc(=O)oc2c1
7	2.5	1.41	9.64	Active	C#CCCCCOc1ccc2cc(C(=O)OC)c(=O)oc2c1
130	3.2	0.588	77.2		COC(=O)c1cc2ccc(OCc3cccc(F)c3)cc2oc1=O
2		41.7	66.8		C#CCCCCOc1ccc2cc(NC(C)=O)c(=O)oc2c1
140		2.62	367		C#CCCCCOc1ccc2ccc(=O)oc2c1
